Measured values published in ChEMBL document CHEMBL3272242, “Sulfamylurea hypoglycemic agents. 6. High-potency derivatives” (J Med Chem, 1976).
Active and inactive are the calls of the source. No cut-off for these calls is given here.

What was measured:
Rattus norvegicus [1] = assay: Hypoglycemic activity in 18 to 24 hrs-fasted rat assessed as reduction in blood glucose at 5 mg/kg, ip measured after 1 hr relative to saline-treated control; assay type: functional; parameters: scale not given: the % may be the effect or the level left; conditions: route intraperitoneal
Outline: (§1)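 Unanesthetized male Charles River rats (200–250 g), fasted 18–24 h, in groups of five or six. Single ip dose. Tail-vein blood drawn before dosing and 1 h after. Glucose measured by ferricyanide reduction micromethod on an autoanalyzer. Value is the percent fall in blood glucose at 1 h versus a saline-treated control group. Significance levels are p < 0.05, 0.01 and 0.001.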

Rattus norvegicus [2] = assay: Hypoglycemic activity in 18 to 24 hrs-fasted rat assessed as reduction in blood glucose at 1 mg/kg, ip measured after 1 hr relative to saline-treated control; assay type: functional; parameters: scale not given: the % may be the effect or the level left; conditions: route intraperitoneal; outline: as §1
Rattus norvegicus [3] = assay: Hypoglycemic activity in 18 to 24 hrs-fasted rat assessed as reduction in blood glucose at 25 mg/kg, ip measured after 1 hr relative to saline-treated control; assay type: functional; parameters: scale not given: the % may be the effect or the level left; conditions: route intraperitoneal; outline: as §1
Rattus norvegicus [4] = assay: Hypoglycemic activity in 18 to 24 hrs-fasted rat assessed as reduction in blood glucose at 15 mg/kg, ip measured after 1 hr relative to saline-treated control; assay type: functional; parameters: scale not given: the % may be the effect or the level left; conditions: route intraperitoneal; outline: as §1
Rattus norvegicus [5] = assay: Hypoglycemic activity in 18 to 24 hrs-fasted rat assessed as reduction in blood glucose at 0.5 mg/kg, ip measured after 1 hr relative to saline-treated control; assay type: functional, organism-based; parameters: dose 0.5 mg/kg; outline: as §1
Rattus norvegicus [6] = assay: Hypoglycemic activity in 18 to 24 hrs-fasted rat assessed as reduction in blood glucose at 100 mg/kg, ip measured after 1 hr relative to saline-treated control; assay type: functional; parameters: scale not given: the % may be the effect or the level left; conditions: route intraperitoneal; outline: as §1
Homo sapiens = species: Homo sapiens; assay: Toxicity in maturity-onset diabetic patient; assay type: organism-based; conditions: in vivo
Rattus norvegicus [7] = assay: Hypoglycemic activity in 18 to 24 hrs-fasted rat assessed as reduction in blood glucose at 50 mg/kg, ip measured after 1 hr relative to saline-treated control; assay type: functional; parameters: scale not given: the % may be the effect or the level left; conditions: route intraperitoneal; outline: as §1

Row | Structure (SMILES) | Activity (Rattus norvegicus [1]) [%] | Activity (Rattus norvegicus [2]) [%] | Activity (Rattus norvegicus [4]) [%] | other results
1 | COc1ccc(Cl)cc1C(=O)NCCC1CCN(S(=O)(=O)NC(=O)NC2CCCCC2)CC1 | 25 | 39 | – | –
2 | CCCNC(=O)NS(=O)(=O)N1CCC(CCNC(=O)c2cc(Cl)ccc2OC)CC1 | 11 | 24 | – | Activity (Rattus norvegicus [3]): 41%
3 | COc1ncccc1C(=O)NCCC1CCN(S(=O)(=O)NC(=O)NC2CCCCC2)CC1 | 33 | 22 | 35 | –
4 | O=C(NC1CCCCC1)NS(=O)(=O)N1CCC(CCNC(=O)c2cccc3cccnc23)CC1 | 37 | 29 | – | –
5 | O.O=C(NC1CCCCC1)NS(=O)(=O)N1CCC(CCNC(=O)c2cc(Cl)cc3cccnc23)CC1 | 52 | 17 | – | Activity (Rattus norvegicus [5]): inactive
6 | COc1ncccc1C(=O)NCCC1CCN(S(=O)(=O)NC(=O)NC23CC4CC(CC(C4)C2)C3)CC1 | 25 | 12 | – | –
7 | O=C(NC1CCCCC1)NS(=O)(=O)N1CCCCC1 | – | – | 19 | Activity (Rattus norvegicus [6]): 34%
8 | COc1ccc(Cl)cc1C(=O)NCCC1CCN(S(=O)(=O)NC(=O)NC[C@@H]2C[C@@H]3C=C[C@@H]2C3)CC1 (relative stereo) | 37 | 27 | – | –
9 | O=C(NC[C@@H]1C[C@@H]2C=C[C@@H]1C2)NS(=O)(=O)N1CCC(CCNC(=O)c2cc(Cl)ccn2)CC1 (relative stereo) | 32 | 16 | 46 | –
10 | COc1ncc(Cl)cc1C(=O)NCCC1CCN(S(=O)(=O)NC(=O)NC[C@@H]2C[C@@H]3C=C[C@@H]2C3)CC1.O (relative stereo) | – | 20 | – | Activity (Rattus norvegicus [5]): inactive
11 | Cn1cccc(C(=O)NCCC2CCN(S(=O)(=O)NC(=O)NC[C@@H]3C[C@@H]4C=C[C@@H]3C4)CC2)c1=O (relative stereo) | – | 19 | 40 | –
12 | O.O=C(NC[C@@H]1C[C@@H]2C=C[C@@H]1C2)NS(=O)(=O)N1CCC(CCNC(=O)c2nc3ccccc3s2)CC1 (relative stereo) | 24 | 14 | 34 | –
13 | O.O=C(NC[C@@H]1C[C@@H]2C=C[C@@H]1C2)NS(=O)(=O)N1CCC(CCNC(=O)c2cccc3cccnc23)CC1 (relative stereo) | 34 | 32 | – | –
14 | O.O=C(NC[C@@H]1C[C@@H]2C=C[C@@H]1C2)NS(=O)(=O)N1CCC(CCNC(=O)c2cc(Cl)cc3cccnc23)CC1 (relative stereo) | 35 | 16 | – | Activity (Rattus norvegicus [5]): inactive
15 | O=C(NC[C@@H]1C[C@@H]2CC[C@@H]1O2)NS(=O)(=O)N1CCC(CCNC(=O)c2cccc3c2OCCO3)CC1 (relative stereo) | 15 | – | 13 | –
16 | COc1ncccc1C(=O)NCCC1CCN(S(=O)(=O)NC(=O)NC[C@@H]2C[C@@H]3C=C[C@@H]2C3)CC1 (relative stereo) | 32 | 25 | – | Activity (Homo sapiens): Non-toxic
17 | Cn1cc(C(=O)NCCC2CCN(S(=O)(=O)NC(=O)NC[C@@H]3C[C@@H]4C=C[C@@H]3C4)CC2)c(=O)n(C)c1=O (relative stereo) | 23 | 12 | 32 | –
18 | CCCNC(=O)NS(=O)(=O)c1ccc(Cl)cc1 [CHLORPROPAMIDE] | 10 | – | 18 | Activity (Rattus norvegicus [7]): 46%
